# High-throughput results as filed in PubChem.
# Most compounds without a hit are left out; they make up all but 3.3% or so of the library.
# SIAE inh = human SIAE inhibition, primary screen; Q9HAT2; SIAE FP-Rh probe binding, fluorescence polarization; inhibition, % at 9.66 µM; 0.69% of 370,000 active; AID 1053197;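 active means inhibition above a cutoff: mean of compounds within the control limits plus 3 SD of those, cut at about 17% in these data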;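 further: 0% = plate median of compound wells and 100% = probe without SIAE protein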
# mABHD4 FP = ABHD4 (mouse) inhibition, primary FP screen | Q8VD66 | purified mABHD4, FP-Rh probe fluorescence polarization | inhibition, % at 8.92 µM | 0.54% of 370,000 active;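 active means inhibition exceeding the mean over every tested compound plus 3 SD, cut at about 30% in these data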;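 further: 0% = plate median of compound wells and 100% = S159A mutant with DMSO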
# Target sequence (Q8VD66 whole entry, looked up): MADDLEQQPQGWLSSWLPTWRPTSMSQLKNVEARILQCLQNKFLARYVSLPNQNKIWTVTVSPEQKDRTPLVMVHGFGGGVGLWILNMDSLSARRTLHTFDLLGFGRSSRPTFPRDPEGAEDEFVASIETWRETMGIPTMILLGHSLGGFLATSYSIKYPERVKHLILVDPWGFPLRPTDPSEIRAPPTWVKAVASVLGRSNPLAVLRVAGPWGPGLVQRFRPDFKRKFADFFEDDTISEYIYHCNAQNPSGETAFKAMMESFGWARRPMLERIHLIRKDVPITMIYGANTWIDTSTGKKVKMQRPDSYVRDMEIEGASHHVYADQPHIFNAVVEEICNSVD
#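 system = mouse ABHD4 enzyme, wild type | medium = HEPES pH 7.0, NaCl, Pluronic buffer | also added = FP-Rh probe | incubation = Enzyme–compound pre-incubation 45 min, then probe 60 min, both 25 °C | technique = fluorescence polarization, excitation 525 nm, emission 598 nm, BODIPY TMR filters | controls = S159A mutant high control, sample median low control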
# rCAG binder = binds r(CAG) RNA repeats. r(CAG) RNA repeat, TO-PRO-1 dye displacement fluorescence. inhibition, % at 3 µM. 1.3% of 370,000 active. AID 651821;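 active means inhibition above the plate cutoff, the mean of all test compounds on that plate plus 3 SD, cut at about 35% in these data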;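 further: 0% = DMSO alone and 100% = 100 µM mitoxantrone as full dye displacement; higher means more dye released from RNA so lower well fluorescence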
# TCR CD3 inh = blocks the human TCR-CD3 interaction | TAMRA-labeled TCR probe fluorescence, biochemical | 0.37% of 360,000 active | inhibition, % at 9.4 µM; in the data active means inhibition above about 19%;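 further: recombinant mutant TCR 2C K166C tagged with TAMRA read by polarization; 0% = receptor in buffer alone and 100% = receptor with positive control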
# PRMT1 FP inh = inhibitors of human PRMT1; Q99873; recombinant PRMT1, activity-based probe fluorescence polarization; inhibition, % at 2.79 µM; 1.3% of 370,000 active; AID 652257;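 active means inhibition above about 21% made by adding two undisclosed values, limit read from the data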
# SIAE inh conf = confirmation of human SIAE inhibitors; shares compounds with SIAE inh; AID 1117263; SIAE FP-Rh activity-based probe, fluorescence polarization; 13% of 2,300 active; inhibition, % at 9.66 µM;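 active means mean inhibition of the replicates above the hit cutoff set in the primary screen, cut at about 17% in these data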;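 further: 0% = SIAE with DMSO and probe and 100% = probe without SIAE; inhibitors lower polarization as more probe stays unbound to SIAE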
# * hit, by the source's call; . = no result shown; ! = not active in a repeat.
SMILES,SIAE inh,mABHD4 FP,rCAG binder,TCR CD3 inh,PRMT1 FP inh,SIAE inh conf
O=C(CSc1n[nH]c(-c2cccnc2)n1)OC1CCCCC1,17.8*,-4.0,-5.1,-4.3,2.0,-3.2
CCCCCn1nnnc1C1c2ccccc2OCC(=O)N1Cc1ccco1 (stereo unspecified),-1.8,-0.2,1.1,.,-0.6,.
CCN(CC)CCCn1c2c(c(SCC(=O)Nc3ccccc3Cl)nc1=O)CCC2,18.1*,3.2,-4.0,2.6,-1.7,-1.1
COc1ccc(Nc2ncnc3sc(-c4ccccc4)cc23)cc1,33.0*,1.2,11.7,-8.9,3.9,1.4
CCCc1c(-c2ccc(Cl)cc2)ncn1Cc1cccc(-c2ccccc2)c1,-3.7,-7.0,6.1,1.2,4.7,.
Cc1ccc(C2CCC3(CCC(=O)N3CCOC(=O)Nc3ccc(F)cc3)CC2)cc1 (stereo unspecified),18.5*!,-16.4,10.2,.,3.7,-12.0
C=CCc1cccc(CNc2nc3ccccc3n2CCC)c1O,19.4*,-4.3,1.6,-3.2,1.7,11.0
NC(=S)Nc1ccc(F)cc1F,22.1*,3.0,-2.4,3.5,-2.9,2.1
C/C(=N\NC(=S)NCCc1ccccc1)c1ccc(Cl)cc1Cl,-2.2,-8.0,3.9,-4.1,0.3,.
CSCCCNC(=O)CN1C(=O)C2CCCCN2C(=O)c2ccccc21 (stereo unspecified),11.4,6.0,4.0,.,-5.4,.
Cn1cc(CC(=O)Nc2ccc(Nc3cccnc3)cc2)c2ccccc21,21.0*,7.6,4.2,-7.4,1.8,23.1*
Cc1ccc(Cn2cc(CN3[C@H](Cc4ccccc4)COc4cc(Br)ccc4S3(=O)=O)nn2)cc1,-3.9,0.8,4.6,.,-2.9,.
CC1(C(=O)NS(=O)(=O)c2ccc(Br)cc2)CCN1C(=O)Cc1cccs1 (stereo unspecified),1.8,-1.7,2.5,-4.2,0.6,.
O=C(CSc1nnc(-c2cccnc2)n1C1CCCCC1)N1CCCC1,-4.4,6.3,6.2,.,4.0,.
Cc1ccn2c(=O)nc(SCC(=O)N3CCN(c4ccccc4)CC3)nc2c1,18.5*,2.0,2.4,7.2,1.1,5.7
Cc1ccc(-n2nc(C)c3c2OC(N)=C(C#N)C3c2ccncc2)cc1 (stereo unspecified),19.2*,22.4,7.4,2.8,1.7,4.8
COC(=O)c1ccc(-c2ccc3c(c2)[C@]2(CCC[C@@H](O)[C@@H]2NC(=O)CCc2ccccc2)C(=O)N3Cc2ccccc2)cc1,-4.4,-10.4,12.8,.,5.7,.
COc1cc(C(=O)NCCC2=CCCCC2)ccc1OC1CCN(C(C)=O)CC1,19.3*,2.9,-3.8,-1.4,-5.3,0.5
O=C1N=c2ccccc2=C1c1sc(NS(=O)(=O)Cc2ccccc2)nc1O,-4.5,23.5,34.3,-3.6,2.4,.
CCSc1nnc([C@H](Cc2ccccc2)NC(=O)OC(C)(C)C)o1,-2.7,3.3,-9.5,2.0,2.0,.
Cc1ccc(CNS(=O)(=O)c2c(C)[nH]c(=O)[nH]c2=O)cc1,-3.3,-1.8,1.8,2.3,-3.4,.
O=C(Cn1nnc2ccccc21)OCC(=O)c1ccc(Cl)c(Cl)c1,-2.9,4.5,3.4,-2.7,8.2,.
CCOC(=O)Cc1nc(N2CCN(CCN)CC2)c2c(C)c(C(=O)OCC)sc2n1,-5.0,1.0,1.1,.,-0.8,.
Cc1ccc2nc(-c3ccc(NC(=O)CN(c4ccccc4C)S(C)(=O)=O)cc3)sc2c1,-9.1,-7.2,5.8,5.8,-2.6,.
CCc1ccccc1NCC(=O)Nc1ccc(Cl)c(C(F)(F)F)c1,27.0*,-15.7,4.7,0.1,-0.8,11.0
SMILES,SIAE inh,mABHD4 FP,rCAG binder,TCR CD3 inh,PRMT1 FP inh,SIAE inh conf
O=[N+]([O-])c1ccc(O)c(C=Nc2ccc3nc(-c4ccccc4)[nH]c3c2)c1,11.8,22.5,11.2,7.4,-4.4,.
O=c1c2ccccc2oc2cc(Br)ccc12,19.7*,2.0,1.1,2.0,-0.1,4.1
COc1ccc(NC(=O)CCNC(=O)N2CC(=O)Nc3ccccc32)c(OC)c1,-2.3,0.3,-6.5,6.4,-2.4,.
Cc1cccc(C(=O)N[C@@H]2CC[C@@]34CCCN3C(=O)CCC[C@H]4[C@H]2C)c1,2.0,-5.8,.,.,6.0,.
O=C(Cn1nnc(-c2ccccc2F)n1)Nc1ccc(Cl)cc1,1.3,-1.6,7.8,.,0.8,.
CN(C(=O)c1cccc(N2C(=O)C3C4C=CC(C4)C3C2=O)c1)C1CCCCC1 (stereo unspecified),18.8*,-0.8,-5.9,4.2,-2.7,2.5
CS(=O)(=O)N1CCC[C@]2(CC[C@@H](CCC#N)O2)C1,-2.1,6.0,0.4,.,0.1,.
CC(=NNC(=S)N1CCCCC1)c1ccccn1,1.1,6.4,2.5,4.9,2.8,.
C[C@H](CO)N1C[C@H](C)[C@H](CN(C)Cc2cccc(C(F)(F)F)c2)OCc2ccccc2-c2c(n(C)c3ccccc23)C1=O,0.3,3.1,3.8,-9.4,4.1,.
CN(Cc1ccccc1)C(=O)OCc1cn(Cc2cccc(F)c2F)nn1,-0.4,0.1,-0.6,.,-5.0,.
Cn1cc(/C=N\NC(=O)C2COc3ccccc3O2)c2ccccc21 (stereo unspecified),20.0*,-8.8,6.1,0.7,1.4,0.7
COc1ccc(Br)cc1/C=N/Nc1cccc(C(=O)O)c1,-0.5,19.9,21.8,4.5,2.1,.
O=C(CSc1ncccc1C(=O)O)c1ccccc1,0.6,5.8,0.9,-1.5,0.9,.
Cc1ccc(NC(=O)NNC(=O)COc2ccc3ccccc3c2)cc1,0.0,0.7,7.0,8.5,0.7,.
Cc1sc(NC(=S)Nc2ccc(F)cc2)c(C(N)=O)c1C,17.4*,2.0,6.6,1.1,19.0,5.4
COc1ccc(OC(=O)Nc2ccccc2)cc1,18.6*,5.4,-2.2,2.3,-1.6,2.0
OC(CN1CCN(c2ccccc2F)CC1)c1ccc(F)cc1 (stereo unspecified),-1.5,-0.8,-9.3,-2.4,2.1,.
COC(=O)[C@]12C[C@H](CC(=O)NCCCN3CCCC3=O)C(=O)N(Cc3ccccc3)C1=C[C@H](C(C)C)O[C@@H]2C1CC1,19.8*,3.2,-0.9,7.3,-1.3,-3.3
Cc1c(CCC(=O)NCCCn2ccnc2)c(=O)oc2cc3occ(C(C)(C)C)c3cc12,18.2*,11.9,-8.2,-4.8,-2.1,0.7
O=[N+]([O-])c1ccc(NC2CCCC2)cc1,19.0*,3.5,3.0,3.4,-0.5,0.8
O=C(c1cccc(S(=O)(=O)N2CCCCCC2)c1)N1CCN(c2ccccc2)CC1,17.1*,-0.6,-8.3,10.2,-6.7,-0.9
COc1ccc(S(=O)(=O)N2CCCCCC2)cc1C(=O)N1CCN(c2ccccc2O)CC1,19.5*,8.0,6.9,1.2,0.8,3.3
